Assay results: ChEMBL document CHEMBL1926556, “Synthesis and biological activities of 2-[(heteroaryl)methyl]imidazolines” (Bioorg Med Chem, 2012)
The source made the active and inactive calls. The calls are words filed in the database; no cut-off is given here.

Legend:
[1] = biological target: T1, Adrenergic receptor alpha-1 (Rattus norvegicus, UniProt P15823+P23944+P43140); experiment: Displacement of [3H]prazosin from adrenoceptor alpha1 in Sprague-Dawley rat brain after 45 mins by scintillation counting
T1 sequence (P15823 whole entry): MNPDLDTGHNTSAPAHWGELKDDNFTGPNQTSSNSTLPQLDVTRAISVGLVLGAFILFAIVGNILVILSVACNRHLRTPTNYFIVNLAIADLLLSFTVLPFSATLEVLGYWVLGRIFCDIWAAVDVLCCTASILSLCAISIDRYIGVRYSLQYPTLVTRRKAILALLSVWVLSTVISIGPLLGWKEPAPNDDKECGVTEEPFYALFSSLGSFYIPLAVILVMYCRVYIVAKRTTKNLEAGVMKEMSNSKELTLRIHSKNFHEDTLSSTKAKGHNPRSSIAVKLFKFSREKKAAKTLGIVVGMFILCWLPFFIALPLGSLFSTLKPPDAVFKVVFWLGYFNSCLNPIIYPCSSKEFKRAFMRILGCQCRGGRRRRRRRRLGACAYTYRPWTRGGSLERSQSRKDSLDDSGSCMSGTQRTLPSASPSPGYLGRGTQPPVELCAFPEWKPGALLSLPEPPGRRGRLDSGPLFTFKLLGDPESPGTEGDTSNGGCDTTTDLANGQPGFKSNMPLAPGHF
T1 sequence (P23944 whole entry): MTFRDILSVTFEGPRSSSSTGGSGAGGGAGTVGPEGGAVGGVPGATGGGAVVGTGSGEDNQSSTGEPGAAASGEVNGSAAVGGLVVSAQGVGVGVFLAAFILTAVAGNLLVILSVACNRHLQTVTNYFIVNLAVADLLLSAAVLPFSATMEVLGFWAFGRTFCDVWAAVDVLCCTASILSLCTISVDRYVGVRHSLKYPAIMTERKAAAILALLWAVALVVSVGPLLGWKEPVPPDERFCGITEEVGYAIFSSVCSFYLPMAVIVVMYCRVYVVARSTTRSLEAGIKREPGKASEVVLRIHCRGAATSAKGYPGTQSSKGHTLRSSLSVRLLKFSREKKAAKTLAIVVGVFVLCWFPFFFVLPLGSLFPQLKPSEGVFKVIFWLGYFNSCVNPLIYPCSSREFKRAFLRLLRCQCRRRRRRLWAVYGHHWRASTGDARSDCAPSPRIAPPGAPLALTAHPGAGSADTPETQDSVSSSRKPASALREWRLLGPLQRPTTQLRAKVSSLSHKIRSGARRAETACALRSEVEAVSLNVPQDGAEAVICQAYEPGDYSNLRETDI
T1 sequence (P43140 whole entry): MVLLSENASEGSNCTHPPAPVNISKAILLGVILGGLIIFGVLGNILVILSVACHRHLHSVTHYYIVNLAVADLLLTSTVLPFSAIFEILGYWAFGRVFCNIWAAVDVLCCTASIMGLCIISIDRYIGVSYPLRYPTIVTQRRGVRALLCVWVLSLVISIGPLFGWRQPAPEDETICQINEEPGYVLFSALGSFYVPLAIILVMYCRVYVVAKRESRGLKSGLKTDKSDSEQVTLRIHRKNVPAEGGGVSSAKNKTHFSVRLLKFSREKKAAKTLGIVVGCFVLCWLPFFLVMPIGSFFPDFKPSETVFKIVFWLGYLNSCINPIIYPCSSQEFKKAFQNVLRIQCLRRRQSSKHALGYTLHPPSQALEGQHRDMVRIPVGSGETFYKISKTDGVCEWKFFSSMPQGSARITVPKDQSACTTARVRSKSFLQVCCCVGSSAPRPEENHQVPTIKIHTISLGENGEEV
Summary of the method: (§1)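 Crude P2 membranes from male Sprague–Dawley rat brain (250–280 g), 0.2–0.3 mg protein. Radioligand 1 nM: [3H]2BFI for I2, [3H]prazosin for α1, [3H]RX821002 for α2. Non-specific binding defined by 10 µM BU224 (I2), 10 µM phenylephrine (α1) or 10 µM rauwolscine (α2). 11 concentrations from 0.01 nM to 100 µM, triplicate, 45 min at RT. Filtration and scintillation counting; Ki by Cheng–Prusoff.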

Nischarin = Nischarin (Rattus norvegicus, UniProt Q4G017); experiment: Displacement of [3H]clonidine from imidazoline I1 receptor in Sprague-Dawley rat kidney membranes after 45 mins by scintillation counting; format: cell membranes, Membrane
Summary of the method: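 Crude P2 membranes from male Sprague–Dawley rat kidney, 0.2–0.5 mg protein. […] Specific binding defined by 10 µM rilmenidine. 11 concentrations from 0.01 to 100 µM, 50 mM Tris-HCl pH 7.4, 45 min at RT. Filtration and scintillation counting; IC50.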

[2] = biological target: T2, Adrenergic receptor alpha-2 (Rattus norvegicus, UniProt P22086+P19328+P22909); experiment: Displacement of […] from adrenoceptor alpha2 in Sprague-Dawley rat brain membranes after 45 mins by scintillation counting; format: cell membranes, Membrane; summary of the method: as §1
T2 sequence (P22086 whole entry): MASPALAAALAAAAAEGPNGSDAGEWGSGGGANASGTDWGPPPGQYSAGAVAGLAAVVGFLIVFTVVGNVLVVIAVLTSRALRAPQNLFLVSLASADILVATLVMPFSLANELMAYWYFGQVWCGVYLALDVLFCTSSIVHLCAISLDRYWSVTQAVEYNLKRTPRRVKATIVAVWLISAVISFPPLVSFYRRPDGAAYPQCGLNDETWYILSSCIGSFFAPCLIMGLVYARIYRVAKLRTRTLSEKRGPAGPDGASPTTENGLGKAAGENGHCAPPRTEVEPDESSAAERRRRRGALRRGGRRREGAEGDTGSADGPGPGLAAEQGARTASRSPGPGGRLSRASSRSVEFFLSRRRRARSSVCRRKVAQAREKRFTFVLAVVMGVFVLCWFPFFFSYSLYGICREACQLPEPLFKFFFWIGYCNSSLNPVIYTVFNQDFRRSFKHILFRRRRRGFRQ
T2 sequence (P19328 whole entry): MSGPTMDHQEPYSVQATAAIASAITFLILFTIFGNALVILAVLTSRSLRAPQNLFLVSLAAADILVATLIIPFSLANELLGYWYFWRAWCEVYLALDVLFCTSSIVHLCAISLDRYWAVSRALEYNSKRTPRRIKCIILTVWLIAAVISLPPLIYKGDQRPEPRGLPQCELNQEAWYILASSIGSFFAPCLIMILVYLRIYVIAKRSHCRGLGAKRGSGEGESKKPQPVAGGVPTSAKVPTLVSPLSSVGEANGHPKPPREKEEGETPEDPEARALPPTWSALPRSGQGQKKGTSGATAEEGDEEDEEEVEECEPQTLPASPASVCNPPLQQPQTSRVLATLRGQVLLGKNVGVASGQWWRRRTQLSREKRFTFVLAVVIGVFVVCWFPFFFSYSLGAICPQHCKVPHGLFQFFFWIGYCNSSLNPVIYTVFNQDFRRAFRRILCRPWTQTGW
T2 sequence (P22909 whole entry): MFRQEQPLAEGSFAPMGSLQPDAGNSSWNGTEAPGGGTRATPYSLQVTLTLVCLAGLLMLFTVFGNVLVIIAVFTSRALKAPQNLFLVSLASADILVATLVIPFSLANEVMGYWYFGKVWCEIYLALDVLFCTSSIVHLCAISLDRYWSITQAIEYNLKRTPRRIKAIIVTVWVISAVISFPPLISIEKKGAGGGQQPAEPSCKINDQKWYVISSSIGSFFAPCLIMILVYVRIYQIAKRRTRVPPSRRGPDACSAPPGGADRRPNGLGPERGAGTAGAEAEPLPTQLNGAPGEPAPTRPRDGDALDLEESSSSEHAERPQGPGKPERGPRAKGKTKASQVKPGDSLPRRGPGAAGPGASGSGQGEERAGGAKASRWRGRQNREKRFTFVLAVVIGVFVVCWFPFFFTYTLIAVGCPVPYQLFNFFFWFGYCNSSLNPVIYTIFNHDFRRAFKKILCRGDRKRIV

[3] = Displacement of [3H]BFI from imidazoline I2 receptor in Sprague-Dawley rat brain membranes after 45 mins by scintillation counting; format: cell membranes, Membrane; summary of the method: as §1
Rattus norvegicus = species on record: Rattus norvegicus; experiment: Displacement of [3H]BFI from imidazoline I2 in Sprague-Dawley rat brain membranes at 1 X 10^6 after 45 mins by scintillation counting; format: cell membranes; conditions: Membrane
[4] = biological target: T3, Alpha-2A adrenergic receptor (Homo sapiens) (UniProt P08913); experiment: Agonist activity at human adrenoceptor alpha2A expressed in CHOK1 cells assessed as stimulation of agonist-induced [35S]GTPgammaS binding by scintillation counting assay relative to noradrenaline; format: functional, cell-based; conditions: CHO-K1
T3 sequence (whole entry): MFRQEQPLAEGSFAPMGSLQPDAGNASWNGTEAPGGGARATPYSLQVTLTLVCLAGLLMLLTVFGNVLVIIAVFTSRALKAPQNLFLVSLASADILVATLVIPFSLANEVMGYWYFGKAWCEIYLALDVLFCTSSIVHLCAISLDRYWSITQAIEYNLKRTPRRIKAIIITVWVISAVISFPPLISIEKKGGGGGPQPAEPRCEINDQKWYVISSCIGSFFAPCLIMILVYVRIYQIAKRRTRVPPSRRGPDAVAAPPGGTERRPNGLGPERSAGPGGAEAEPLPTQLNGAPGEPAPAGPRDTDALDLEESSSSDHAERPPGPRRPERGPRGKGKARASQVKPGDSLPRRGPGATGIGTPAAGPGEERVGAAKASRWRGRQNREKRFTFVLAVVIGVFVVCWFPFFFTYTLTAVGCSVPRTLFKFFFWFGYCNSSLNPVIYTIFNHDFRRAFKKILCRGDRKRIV
Summary of the method: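 Membranes from CHO-K1 cells stably expressing human α2A-adrenoceptor; 5 µg protein incubated with serial dilutions of agonist and 0.1 nM [35S]GTPγS in Tris buffer pH 7.4 with 1 µM GDP, MgCl2, NaCl, 30 min at RT. Filtered and counted by scintillation. EC50 and intrinsic activity relative to noradrenaline; means from 3 independent experiments.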

Sequence of Nischarin (Q4G017 whole entry): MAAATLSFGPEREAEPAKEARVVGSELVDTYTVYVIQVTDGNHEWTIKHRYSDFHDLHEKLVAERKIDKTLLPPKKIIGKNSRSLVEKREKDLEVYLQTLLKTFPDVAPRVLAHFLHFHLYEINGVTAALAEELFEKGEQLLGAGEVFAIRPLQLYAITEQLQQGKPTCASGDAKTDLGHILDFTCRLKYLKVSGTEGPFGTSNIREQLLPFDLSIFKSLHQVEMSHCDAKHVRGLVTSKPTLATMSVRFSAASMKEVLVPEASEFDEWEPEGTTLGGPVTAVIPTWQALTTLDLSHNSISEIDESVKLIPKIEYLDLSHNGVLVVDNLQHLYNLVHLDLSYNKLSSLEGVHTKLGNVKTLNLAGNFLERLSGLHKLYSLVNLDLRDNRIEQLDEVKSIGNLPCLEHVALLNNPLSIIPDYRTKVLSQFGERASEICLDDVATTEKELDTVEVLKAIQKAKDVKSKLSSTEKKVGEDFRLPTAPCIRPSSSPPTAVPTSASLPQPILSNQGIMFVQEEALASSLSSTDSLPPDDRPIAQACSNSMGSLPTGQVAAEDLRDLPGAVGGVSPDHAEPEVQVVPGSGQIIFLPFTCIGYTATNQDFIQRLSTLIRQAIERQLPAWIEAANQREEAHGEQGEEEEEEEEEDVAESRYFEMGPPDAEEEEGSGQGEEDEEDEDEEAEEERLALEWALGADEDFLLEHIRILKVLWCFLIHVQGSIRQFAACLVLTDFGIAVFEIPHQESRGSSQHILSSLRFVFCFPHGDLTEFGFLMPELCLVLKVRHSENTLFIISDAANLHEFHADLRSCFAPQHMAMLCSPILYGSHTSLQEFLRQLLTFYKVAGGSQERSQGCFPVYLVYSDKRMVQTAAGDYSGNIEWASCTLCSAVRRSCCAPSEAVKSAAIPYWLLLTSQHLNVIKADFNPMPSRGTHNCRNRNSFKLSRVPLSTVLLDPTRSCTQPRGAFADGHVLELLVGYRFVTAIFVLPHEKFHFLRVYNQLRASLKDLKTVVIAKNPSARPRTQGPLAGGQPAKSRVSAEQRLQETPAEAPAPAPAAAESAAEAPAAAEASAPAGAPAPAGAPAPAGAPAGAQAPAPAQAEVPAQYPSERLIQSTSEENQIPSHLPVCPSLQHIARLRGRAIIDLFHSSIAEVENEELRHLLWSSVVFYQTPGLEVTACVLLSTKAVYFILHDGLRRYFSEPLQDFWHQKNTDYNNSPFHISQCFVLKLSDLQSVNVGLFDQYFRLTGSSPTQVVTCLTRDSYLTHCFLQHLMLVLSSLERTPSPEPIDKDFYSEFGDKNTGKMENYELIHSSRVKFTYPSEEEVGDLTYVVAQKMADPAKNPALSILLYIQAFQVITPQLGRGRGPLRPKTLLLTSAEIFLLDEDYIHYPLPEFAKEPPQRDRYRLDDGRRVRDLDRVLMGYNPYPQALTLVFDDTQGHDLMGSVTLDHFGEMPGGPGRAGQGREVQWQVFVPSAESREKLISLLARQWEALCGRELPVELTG

SMILES	Ki [1]	IC50 (Nischarin)	Ki [2]	Ki [3]	Activity (Rattus norvegicus)	Emax [4]
Cl.c1ccc2c(c1)nnn2CC1=NCCN1	1.34 µM	56.8 µM	5.11 µM	0.81 µM	–	–
Cl.Cl.c1ccc(Cc2nc3ccccc3n2CC2=NCCN2)cc1	30.9 µM	21 µM	11.2 µM	–	inactive	–
CCc1nc2cc(C)c(C)cc2n1CC1=NCCN1.Cl.Cl	12.9 µM	93.3 µM	7.41 µM	0.081 µM	–	–
Cl.Cl.c1ccc2c(c1)ncn2CC1=NCCN1	0.929 µM	43.9 µM	3.25 µM	6.1 µM	–	–
Cc1nc2ccccc2n1CC1=NCCN1.Cl.Cl	1.29 µM	9.39 µM	1.02 µM	–	inactive	–
Cc1cccc2nn(CC3=NCCN3)nc12.Cl.Cl	1.54 µM	48.8 µM	0.499 µM	0.078 µM	–	–
Cc1cccc2c1ncn2CC1=NCCN1.Cl.Cl	1.5 µM	77.7 µM	0.273 µM	24.4 µM	–	–
Cc1cccc2c1cnn2CC1=NCCN1.Cl	0.409 µM	12.9 µM	0.197 µM	0.116 µM	–	–
Cc1cc2nnn(CC3=NCCN3)c2cc1C.Cl.Cl	8.04 µM	16.8 µM	1.56 µM	26.3 µM	–	–
CCc1nc2ccccc2n1CC1=NCCN1.Cl.Cl	5.5 µM	44.2 µM	5 µM	34.1 µM	–	–
COc1cccc2c1cnn2CC1=NCCN1.Cl.Cl	1.67 µM	32.9 µM	0.305 µM	0.382 µM	–	–
Cc1nn(CC2=NCCN2)c2ccccc12.Cl.Cl	0.095 µM	21.3 µM	0.435 µM	0.359 µM	–	–
Cl.Cl.c1ccc(-c2nc3ccccc3n2CC2=NCCN2)cc1	1.11 µM	28.1 µM	7.44 µM	–	inactive	–
Cl.Clc1cccc2c1cnn2CC1=NCCN1	0.187 µM	5.15 µM	0.13 µM	2.85 µM	–	–
Cc1ccc2c(cnn2CC2=NCCN2)c1.Cl.Cl	0.363 µM	45.4 µM	0.268 µM	0.022 µM	–	–
Cc1cc2ncn(CC3=NCCN3)c2cc1C.Cl.Cl	1.5 µM	74 µM	2.26 µM	28 µM	–	–
NC[C@H](O)c1ccc(O)c(O)c1	–	–	–	–	–	100%
Cl.Fc1cccc2cnn(CC3=NCCN3)c12	0.107 µM	16.4 µM	0.0126 µM	0.156 µM	–	–
Cc1cc2nn(CC3=NCCN3)nc2cc1C.Cl.Cl	6.07 µM	0.646 µM	1.32 µM	0.233 µM	–	–
